From ChEMBL document CHEMBL3784930, “Design, synthesis and biological evaluation of N,N-3-phenyl-3-benzylaminopropanamide derivatives as novel cholesteryl ester transfer protein inhibitor” (Bioorg Med Chem, 2016) come the findings set out here.

In experiment [1] the target is T1, Cholesteryl ester transfer protein (Homo sapiens, UniProt P11597).
T1 sequence (P11597 whole entry): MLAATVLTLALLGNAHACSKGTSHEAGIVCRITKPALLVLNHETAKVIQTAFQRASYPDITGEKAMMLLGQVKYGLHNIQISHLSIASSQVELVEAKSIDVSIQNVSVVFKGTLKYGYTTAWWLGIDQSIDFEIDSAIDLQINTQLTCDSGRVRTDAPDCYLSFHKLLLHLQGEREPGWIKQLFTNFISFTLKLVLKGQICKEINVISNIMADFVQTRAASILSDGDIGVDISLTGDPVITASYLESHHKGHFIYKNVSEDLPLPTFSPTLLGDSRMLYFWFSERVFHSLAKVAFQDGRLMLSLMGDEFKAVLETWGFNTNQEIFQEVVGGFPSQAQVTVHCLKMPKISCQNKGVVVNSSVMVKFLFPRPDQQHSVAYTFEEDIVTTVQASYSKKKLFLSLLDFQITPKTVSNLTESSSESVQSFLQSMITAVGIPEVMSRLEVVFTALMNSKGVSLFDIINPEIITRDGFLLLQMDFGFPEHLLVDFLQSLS
Description: Inhibition of full-length human recombinant CETP expressed in CHO cells by BODIPY-CE fluorescence assay. It is filed as cell-based.

Experiment [2] has as its system Syrian golden hamster. The experiment can be described thus: Antidyslipidemic activity in high cholesterol/lipid diet fed golden syrian hamster assessed as reduction in LDL-cholesterol levels at 30 mg/kg/day, po administered for 2 weeks relative to control. It is filed as functional, Mesocricetus auratus. The arrangement: scale not given: the % may be the effect or the level left. In short, it runs like this:
(§1)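 Male Golden Syrian hamsters (8 weeks old, 120-130 g) were randomized by weight into control and treated groups (n = 6). Dyslipidemia was induced with a high cholesterol and lipid diet for 5 weeks. Dosing was oral at 30 mg/kg/day for two weeks in ethanol/cremophor/saline 5:5:90. Blood was drawn from the orbit, and serum lipid levels were compared with controls.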

The subject of experiment [3] is Syrian golden hamster. The experiment can be described thus: Antidyslipidemic activity in high cholesterol/lipid diet fed golden syrian hamster assessed as increase in HDL-cholesterol levels at 30 mg/kg/day, po administered for 2 weeks relative to control. It is filed as functional, Mesocricetus auratus. In short, it runs like this:
as §1

Experiment [4] addresses Cholesteryl ester transfer protein (Homo sapiens) (UniProt P11597). The experiment can be described thus: Inhibition of recombinant CETP by BODIPY-CE fluorescence assay.
Experiment [5] is filed under the species Homo sapiens. Description: Reduction in LDL-cholestrol levels in mild dyslipidemia patient at 5 to 10 mg. It is filed as functional. More on the design: scale not given: the % may be the effect or the level left.
The species entered for experiment [6] is Homo sapiens. Description: Increase in HDL-cholestrol levels in mild dyslipidemia patient at 10 mg. It is filed as functional.
In experiment [7] the test system is Homo sapiens. The experiment can be described thus: In vivo inhibition of CETP in human whole plasma at 120 mg for 14 days. The following applies: 336 h. It is filed as functional, organism-based.

A word on the pIC50: it is the IC50 on a negative log10 scale, so that one unit is a factor of ten.

pIC50: −log10 of the molar value.

Consider `COc1ccc(N2CCN(C(=O)CCN(Cc3ccc(F)cc3)c3ccc(Cl)c(Cl)c3)CC2)cc1`, for which the negative-log IC50 (pIC50) in experiment [1] is 5.46.

`CCOC(=O)c1ccc(N2CCN(C(=O)CCN(Cc3ccc(F)cc3)c3ccc(Cl)c(Cl)c3)CC2)cc1`: the negative-log IC50 (pIC50) in experiment [1] is 5.55. Turning to `CCOC(=O)c1ccc(N2CCN(C(=O)CCN(Cc3ccc(F)cc3)c3cccc(Oc4ccccc4)c3)CC2)cc1`, the Activity in the experiment on Syrian golden hamster [2] was found to be 24.6%; in the experiment on Syrian golden hamster [3], 21.7%. As to `Cc1cc(N(CCC(=O)N2CCN(c3ccccc3)CC2)Cc2ccc(F)cc2)ccc1Br`, the pIC50 in experiment [1] was 4.86. For `O=C(CCN(Cc1ccc(F)cc1)c1ccc(Cl)c(Cl)c1)NC1CC1`, the pIC50 in experiment [1] is under 4.30. For the compound `COc1ccc(C(CC(=O)c2ccccc2)Nc2ccc(Cl)cc2)cc1OC` (configuration not stated), the pIC50 in experiment [4] is 5.09. As for `COc1ccc(N2CCN(C(=O)CCN(Cc3ccc(F)cc3)c3cccc(-c4ccccc4)c3)CC2)cc1`, the negative-log IC50 (pIC50) in experiment [1] is 5.14. `CCc1cc(N(CCC(=O)N2CCN(c3ccccc3)CC2)Cc2ccc(F)cc2)ccc1Cl`: the pIC50 in experiment [1] is 4.71.

With `O=C(CCN(Cc1ccc(F)cc1)c1ccc(Cl)c(Cl)c1)NC1CCCCC1`, the pIC50 in experiment [1] is 4.97. For the compound `CC(C)(C)NC(=O)CCN(Cc1ccc(F)cc1)c1ccc(Cl)c(Cl)c1`, the pIC50 in experiment [1] was 4.53. In the case of `O=C(CCN(Cc1ccc(F)cc1)c1ccc(Cl)c(Cl)c1)N1CCN(c2ncccn2)CC1`, the pIC50 in experiment [1] was 4.93. Regarding `O=C(CCN(Cc1ccc(F)cc1)c1ccc(Cl)c(Cl)c1)N1CCN(c2ccccc2)CC1`, in experiment [1], the pIC50 was 5.28.

Regarding `CCCCN(CC1CC1)C(=O)CCN(Cc1ccc(F)cc1)c1ccc(Cl)c(Cl)c1`, the pIC50 in experiment [1] is under 4.30. As to `O=C(CCN(Cc1ccc(F)cc1)c1cccc(-c2ccccc2)c1)N1CCN(c2ccccc2)CC1`, the pIC50 in experiment [1] was 4.95. The same measure, in the same setting: as for `O=C(CCN(Cc1ccc(F)cc1)c1ccc(Cl)c(Cl)c1)N1CCOCC1`, the figure is 4.85; as for `O=C(CCN(Cc1ccc(F)cc1)c1ccc(Cl)c(C(F)(F)F)c1)N1CCN(c2ccccc2)CC1`, 4.42; as for `COc1ccc(N2CCN(C(=O)CCN(Cc3ccc(F)cc3)c3cccc(Oc4ccccc4)c3)CC2)cc1`, 5.55. Regarding `CCOC(=O)c1ccc(N2CCN(C(=O)CCN(Cc3ccc(F)cc3)c3cccc(-c4ccccc4)c3)CC2)cc1`, in experiment [1], the pIC50 was 5.51. Turning to `CCOC(=O)N1c2ccc(C(F)(F)F)cc2[C@@H](N(Cc2cc(C(F)(F)F)cc(C(F)(F)F)c2)c2ncc(OCCCC(=O)O)cn2)C[C@H]1CC` [OBICETRAPIB], the Activity was found to be 45.3% in the experiment filed under Homo sapiens [5] and 179.1% in the experiment filed under Homo sapiens [6]. For `CCOC(=O)N1c2ccc(C(F)(F)F)cc2[C@@H](N(Cc2cc(C(F)(F)F)cc(C(F)(F)F)c2)C(=O)OC)C[C@H]1CC` [TORCETRAPIB], the negative logarithm of the IC50 (pIC50) in the experiment with Homo sapiens [7] was 7.30.
